# Measured values reported in ChEMBL document CHEMBL4311948, “Exploring the Natural Piericidins as Anti-Renal Cell Carcinoma Agents Targeting Peroxiredoxin 1” (J Med Chem, 2019).
# The source made the active and inactive calls. No cut-off for these calls is given here.
# Assays:
# ACHN [1] = test: Cytotoxicity against human ACHN cells assessed as reduction in cell viability measured after 72 hrs by CCK8 assay; type: functional, cell-based
# Summary of the method: (§1)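 Cells were grown in 10% FBS medium: MEM for ACHN, RPMI1640 for OS-RC-2 and 786-O, DMEM for HK-2. They were seeded at 400–800 cells/well in 384-well plates and treated with a range of compound concentrations or solvent control, with sorafenib as positive control. After 72 h, CCK-8 absorbance was read at 450 nm in triplicate, and IC50 was taken from dose-response curves.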
# ACHN [2] = test: Down regulation of LDHA mRNA expression in human ACHN cells at 25 to 50 nM measured after 24 hrs by qRT-PCR analysis; type: functional, cell-based
# OS-RC-2 = test: Cytotoxicity against human OS-RC2 cells assessed as reduction in cell viability measured after 72 hrs by CCK8 assay; type: functional, cell-based; settings: OS-RC-2, 72 h; summary of the method: as §1
# 786-0 = test: Cytotoxicity against human 786-O cells assessed as reduction in cell viability measured after 72 hrs by CCK8 assay; type: functional, cell-based; settings: 786-0, 72 h; summary of the method: as §1
# ACHN [3] = test: Antitumor activity against human ACHN cells xenografted in Balb/c nu/nu mouse assessed as tumor growth inhibition at 0.8 mg/kg, ip administered once daily for 21 days measured post-last dose by H and E staining-based assay; type: functional, organism-based
# Summary of the method: (§2)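 Male athymic Balb/c nu/nu mice, four weeks old, acclimatised 1 week. 10^7 ACHN cells in 0.2 mL PBS injected into the right flank. At about 150 mm3, mice randomised into PBS control or 0.8 mg/kg groups, dosed ip daily for three weeks. Tumours measured by caliper (volume = 0.5 × L × W²) with body weight recorded. Endpoint tumour weight, sections stained by H&E and TUNEL. Tissue lysed for immunoblot.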
# [4] = biological target: T1, Peroxiredoxin-1 (Homo sapiens) (UniProt Q06830); test: Activation of PRDX1 in human ACHN cells assessed as reduction in reactive oxygen species level at 25 to 50 nM measured after 24 hrs by Cell-rox reagent-based flow cytometry
# T1 sequence (whole entry): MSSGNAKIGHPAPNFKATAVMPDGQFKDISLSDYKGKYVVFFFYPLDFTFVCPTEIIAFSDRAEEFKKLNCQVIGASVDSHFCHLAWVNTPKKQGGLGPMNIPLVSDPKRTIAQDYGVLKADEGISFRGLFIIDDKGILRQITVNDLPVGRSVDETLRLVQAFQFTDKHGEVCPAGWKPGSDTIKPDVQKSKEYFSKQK
# Summary of the method: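 ACHN cells grown 24 h in MEM + 10% FBS, reseeded at 2 × 10^4 cells/well and exposed to 0, 25 or 50 nM for 24 h. Harvested cells loaded with CellROX oxidative stress reagent 5 μM, 30 min at 37 °C in the dark, then read by flow cytometry. shPRDX1 line: stable knockdown selected with puromycin (1 μg/mL) before dosing. Mean ± SD.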
# ACHN [5] = test: Cytotoxicity against human ACHN cells harboring shPRDX1 gene assessed as reduction in cell viability measured after 72 hrs by CCK8 assay; type: functional, cell-based
# Summary of the method: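 Transfectants were selected with puromycin (1 μg/mL), and knockdown was confirmed by immunoblot. Viability was read by CCK-8 after 72 h of compound exposure in 384-well plates at 400–800 cells/well in MEM with 10% FBS, and IC50 was taken from dose-response curves.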
# Mus musculus [6] = test: Up regulation of PRDX1 mRNA expression in human ACHN cells xenografted Balb/c nu/nu mouse at 0.8 mg/kg, ip administered once daily for 21 days measured post-last dose by qRT-PCR analysis; type: functional, organism-based
# HK-2 = test: Cytotoxicity against human HK2 cells assessed as reduction in cell viability measured after 72 hrs by CCK8 assay; type: cell-based; settings: HK-2, 72 h; summary of the method: as §1
# ACHN [7] = test: Down regulation of ETS1 mRNA expression in human ACHN cells at 25 to 50 nM measured after 24 hrs by qRT-PCR analysis; type: functional, cell-based
# ACHN [8] = test: Antitumor activity against human ACHN cells xenografted in Balb/c nu/nu mouse assessed as tumor growth inhibition at 0.8 mg/kg, ip administered once daily for 21 days measured post-last dose by TUNEL staining-based assay; type: functional, organism-based; summary of the method: as §2
# ACHN [9] = test: Up regulation of PRDX1 mRNA expression in human ACHN cells at 25 to 50 nM measured after 24 hrs by qRT-PCR analysis; type: functional, cell-based
# ACHN [10] = test: Down regulation of HK2 mRNA expression in human ACHN cells at 25 to 50 nM measured after 24 hrs by qRT-PCR analysis; type: functional, cell-based
# ACHN [11] = test: Up regulation of nuclear PRDX1 expression in human ACHN cells at 25 to 50 nM measured after 24 hrs by immunoblot analysis; type: functional, cell-based
# Summary of the method: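 ACHN cells treated 24 h with 25 or 50 nM, then nuclear and cytosolic extracts prepared. Lysis in RIPA buffer, BCA quantitation, 30–50 μg protein resolved on 10% or 12% gels. Blotted with anti-PRDX1 (1:1000) and β-actin (1:3000), band ratio PRDX1/β-actin reported as fold change. Mean ± SD.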
# ACHN [12] = test: Down regulation of SOD2 mRNA expression in human ACHN cells at 25 to 50 nM measured after 24 hrs by qRT-PCR analysis; type: functional, cell-based
# ACHN [13] = test: Down regulation of EGFR mRNA expression in human ACHN cells at 25 to 50 nM measured after 24 hrs by qRT-PCR analysis; type: functional, cell-based
# ACHN [14] = test: Selectivity ratio of IC50 for cytotoxicity against human ACHN cells harboring shPRDX1 gene to IC50 for Cytotoxicity against human ACHN cells; type: functional
# [15] = Toxicity in Balb/c nu/nu mouse xenografted with human ACHN cells assessed as effect on survival at 0.8 mg/kg, ip administered once daily for 21 days; type: organism-based; settings: in vivo, 504 h; summary of the method: as §2
# [16] = biological target: T1, Peroxiredoxin-1 (Homo sapiens); test: Induction of PRDX1 nuclear translocation in human ACHN cells at 25 to 50 nM measured after 24 hrs by DAPI staining-based microscopic analysis; type: cell-based
# Summary of the method: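 ACHN cells exposed 24 h to 25 or 50 nM, fixed in 4% paraformaldehyde 10 min and permeabilised with 0.5% Triton X-100. Blocked with 10% FBS, 4 °C, 12 h. Stained with anti-PRDX1 overnight, FITC secondary 2 h RT, DAPI nuclear counterstain. Confocal imaging scored mean fluorescence intensity (n = 9).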
# Peroxiredoxin-1 = biological target: T2, Peroxiredoxin-1 (Homo sapiens, UniProt Q06830); test: Binding affinity to full-length human PRDX1 by surface plasmon resonance analysis
# T2 sequence (Q06830 whole entry): T1 sequence (whole entry)
# Summary of the method: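 Full-length human PRDX1 immobilised on a CM5 chip (Biacore T100). Analyte concentration series diluted in 10 mM Hepes pH 7.4, injected over the protein surface and a protein-free reference surface in a single step.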
# Mus musculus [17] = test: Up regulation of PRDX1 expression in human ACHN cells xenografted Balb/c nu/nu mouse at 0.8 mg/kg, ip administered once daily for 21 days measured post-last dose by immunoblot analysis; type: functional, organism-based; summary of the method: as §2
# ACHN [18] = test: Down regulation of SLC2A1 mRNA expression in human ACHN cells at 25 to 50 nM measured after 24 hrs by qRT-PCR analysis; type: functional, cell-based
# ACHN [19] = test: Down regulation of MET mRNA expression in human ACHN cells at 25 to 50 nM measured after 24 hrs by qRT-PCR analysis; type: functional, cell-based
# ACHN [20] = test: Down regulation of HIF1A mRNA expression in human ACHN cells at 25 to 50 nM measured after 24 hrs by qRT-PCR analysis; type: functional, cell-based
# ACHN [21] = test: Antitumor activity against human ACHN cells xenografted in Balb/c nu/nu mouse assessed as tumor weight at 0.8 mg/kg, ip administered once daily for 21 days measured post-last dose by caliper method (reference value: 0.55 +/- 0.13 g); type: functional; summary of the method: as §2
# [22] = Toxicity in Balb/c nu/nu mouse xenografted with human ACHN cells assessed as decrease in body weight at 0.8 mg/kg, ip administered once daily for 21 days; type: organism-based; settings: in vivo, 504 h; summary of the method: as §2
# [23] = Toxicity in Balb/c nu/nu mouse xenografted with human ACHN cells assessed as decrease in body weight at 50 mg/kg, ip administered once daily for 21 days; settings: in vivo, 504 h
# ACHN [24] = test: Antitumor activity against human ACHN cells xenografted in Balb/c nu/nu mouse assessed as tumor weight at 50 mg/kg, ip administered once daily for 21 days measured post-last dose by caliper method (reference value: 0.55 +/- 0.13 g); type: functional
# [25] = Toxicity in Balb/c nu/nu mouse xenografted with human ACHN cells assessed as effect on survival at 50 mg/kg, ip administered once daily for 21 days; type: organism-based; settings: in vivo, 504 h
# Summary of the method: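 Nude mice (Balb/c nu/nu) bearing ACHN flank xenografts received sorafenib tosylate 50 mg/kg, given as a 10× stock in Cremophor EL diluted in PBS. Treatment alongside PBS control for three weeks. Survival and body weight monitored.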
compound,measurement,setting,value
C/C=C(\C)[C@H](O[C@@H]1O[C@H](CO)[C@@H](O)[C@H](O)[C@H]1O)[C@H](C)/C=C(C)/C=C/C/C(C)=C/Cc1nc(OC)c(OC)c(O)c1C,IC50,ACHN [1],0.21 µM
same,Activity,ACHN [2],Active
same,IC50,OS-RC-2,> 100 µM
same,IC50,786-0,> 100 µM
same,TGI,ACHN [3],Active
same,Activity,[4],Active
same,IC50,"ACHN [5]; Homo sapiens, ACHN, 72 h, read-out: IC50",0.96 µM
same,Activity,Mus musculus [6],Active
same,IC50,HK-2,> 100 µM
same,Activity,ACHN [7],Active
same,TGI,ACHN [8],Active
same,Activity,ACHN [9],Active
same,Activity,ACHN [10],Active
same,Activity,ACHN [11],Active
same,Activity,ACHN [12],Active
same,Activity,ACHN [13],Active
same,Ratio IC50,ACHN [14],4
same,Activity,[15],Non-Toxic
same,Activity,[16],Active
same,Kd,Peroxiredoxin-1,1.83 µM
same,Activity,Mus musculus [17],Active
same,Activity,ACHN [18],Active
same,Activity,ACHN [19],Active
same,Activity,ACHN [20],Active
same,Activity,ACHN [21],0.23 g
same,Activity,[22],Non-Toxic
CNC(=O)c1cc(Oc2ccc(NC(=O)Nc3ccc(Cl)c(C(F)(F)F)c3)cc2)ccn1 [SORAFENIB],IC50,ACHN [1],3.3 µM
same,IC50,OS-RC-2,14 µM
same,IC50,786-0,13 µM
same,IC50,ACHN [5]; achn,Not Active
same,IC50,HK-2,2.6 µM
same,Activity,[23],Toxic
same,Activity,ACHN [24],0.12 g
same,Activity,[25],Non-Toxic
